Results reported in ChEMBL document CHEMBL2010648, “Discovery of novel anti-inflammatory drug-like compounds by aligning in silico and in vivo screening: the nitroindazolinone chemotype” (Eur J Med Chem, 2011).

Legend:
[1] = species: Danio rerio; test: Toxicity in transgenic zebrafish larvae harboring Fli-1 gene assessed as maximum tolerated dosage after 24 hrs; format: organism-based; conditions: in vivo
How it was run: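 Fertilized eggs of the fli-1:EGFP line reared in E3 embryo medium at 28 °C, with PTU added at 20 hpf to block pigmentation. Compounds were dissolved in DMSO and diluted in Danieau's 0.3X, final DMSO ≤1%. Larvae at 4 dpf, 5 per well, were exposed for 24 h to 10, 30 and 100 (highest) concentrations and checked by light microscopy at 5 dpf. MTC is the highest concentration giving no death or toxicity signs.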

[2] = species: Danio rerio; test: Antiinflammatory activity in transgenic zebrafish larvae harboring Fli-1 gene assessed as LPS-stimulated leukocyte migration to injury zone of tail transected larvae at 10 uM after 20 to 22 hrs by microscopy; format: functional
How it was run: (§1)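 Transgenic fli-1:EGFP zebrafish were reared in E3 at 28 °C, with PTU added at 20 hpf. Compounds were dissolved in DMSO and diluted in Danieau's, with final DMSO ≤1%. Ten 4-dpf larvae per group were pretreated for 1 h, anaesthetised with tricaine and tail-transected. They were then incubated with compound plus LPS for 20–22 h, fixed in 4% PFA and stained with Leucognost. Leukocyte migration to the tail tip was scored microscopically as relative leukocyte migration. Run in triplicate.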

[3] = species: Danio rerio; test: Antiinflammatory activity in transgenic zebrafish larvae harboring Fli-1 gene assessed as LPS-stimulated leukocyte migration to injury zone of tail transected larvae at 30 uM after 20 to 22 hrs by microscopy; format: functional; how it was run: as §1
[4] = species: Danio rerio; test: Antiinflammatory activity in transgenic zebrafish larvae harboring Fli-1 gene assessed as LPS-stimulated leukocyte migration to injury zone of tail transected larvae at 100 uM after 20 to 22 hrs by microscopy; format: functional; how it was run: as §1
[5] = species: Danio rerio; test: Antiinflammatory activity in transgenic zebrafish larvae harboring Fli-1 gene assessed as LPS-stimulated leukocyte migration to injury zone of tail transected larvae at 3 uM after 20 to 22 hrs by microscopy; format: functional; how it was run: as §1
[6] = system: J774; test: Cytotoxicity against mouse J774 cells at 1 ug/mL after 24 hrs by MTT assay; format: functional
How it was run: (§2)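 J774 macrophages in RPMI-1640 with 20% heat-inactivated FCS were seeded at 70,000 cells/well and allowed to attach for 24 h at 37 °C. They were exposed to compounds for 24 h (final DMSO ≤0.2%), then given MTT 0.4 mg/mL for 60 min; formazan was dissolved in DMSO and read at OD595. %Cytotoxicity was calculated against growth controls, corrected for compound-in-medium blanks. Each concentration was tested three times, in duplicate assays.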

[7] = system: J774; test: Cytotoxicity against mouse J774 cells at 10 ug/mL after 24 hrs by MTT assay; format: functional; how it was run: as §2
[8] = system: J774; test: Cytotoxicity against mouse J774 cells at 100 ug/mL after 24 hrs by MTT assay; format: functional; how it was run: as §2
[9] = system: Mus musculus; test: Antiinflammatory activity against TPA-induced ear edema in Swiss mouse assessed as inhibition of increase in ear weight at 0.5 mg/ear administered topically measured after 4 hrs relative to control; format: functional
How it was run: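 Female Swiss mice (25–30 g, groups of six) received TPA in acetone topically on the right ear, with the left ear as control. Compound in acetone was applied at the same time. After 4 h, 6 mm punches from both ears were weighed. Oedema was taken as the weight difference between ears, and inhibition % was calculated versus the vehicle group. Mean ± SEM, Dunnett's test.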

[10] = species: Mus musculus; test: Inhibition of MPO activity in TPA-induced Swiss mouse ear tissue homogenates after 3 mins relative to control; format: functional, organism-based; design: concentration or dose not given beside the values
How it was run: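 Ear tissue was homogenised at 0 °C in 80 mM phosphate buffer with 0.5% HTAB, then centrifuged at 10300g for 20 min at 4 °C. Supernatant, in triplicate, was mixed with phosphate buffer (pH 5.4) and H2O2. The reaction was started with TMB in 8% DMF, run 3 min at 37 °C and stopped with NaOAc/HOAc pH 3.0. A630 was read, and inhibition % was calculated versus the vehicle group.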

[11] = species: Danio rerio; test: Antiinflammatory activity in transgenic zebrafish larvae harboring Fli-1 gene assessed as LPS-stimulated leukocyte migration to injury zone of tail transected larvae at 1 uM after 20 to 22 hrs by microscopy; format: functional; how it was run: as §1
[12] = species: Danio rerio; test: Antiinflammatory activity in transgenic zebrafish larvae harboring Fli-1 gene assessed as LPS-stimulated leukocyte migration to injury zone of tail transected larvae at 0.3 uM after 20 to 22 hrs by microscopy; format: functional; how it was run: as §1
[13] = species: Danio rerio; test: Toxicity to transgenic zebrafish larvae harboring Fli-1 gene at 100 uM after 24 hrs; conditions: in vivo
[14] = system: J774; test: Cytotoxicity against mouse J774 cells at 256 uM after 24 hrs by MTT assay; format: functional; how it was run: as §2
[15] = system: J774; test: Cytotoxicity against mouse J774 cells at 128 uM after 24 hrs by MTT assay; format: functional; how it was run: as §2
[16] = system: J774; test: Cytotoxicity against mouse J774 cells at 64 uM after 24 hrs by MTT assay; format: functional; how it was run: as §2

SMILES | MTD [1] [µM] | Ratio [2] | Ratio [3] | Ratio [5] | Ratio [11] | other results
O=c1[nH]n(Cc2ccccc2O)c2ccc([N+](=O)[O-])cc12 | > 100 | 0.86 | 0.61 | – | – | Ratio [4]: 0.27
Cn1c(=O)c2cc([N+](=O)[O-])ccc2n1Cc1ccccc1 | 30 | 0.46 | 0.26 | 0.6 | – | Activity [6]: 32.8%; Activity [7]: 43.9%; Activity [8]: 58.4%; inhibition (INH) [9]: 97%; inhibition [10]: 56%
O=C(NN1Cc2ccccc2C1)c1cc([N+](=O)[O-])ccc1Cl | > 100 | 0.93 | 0.93 | – | – | Ratio [4]: 0.7
O=c1[nH]n(Cc2ccccc2CCl)c2ccc([N+](=O)[O-])cc12 | 10 | 0.33 | – | 0.78 | 0.83 | –
O=c1c2cc([N+](=O)[O-])ccc2[nH]n1Cc1ccccn1 | > 100 | 0.94 | 0.62 | – | – | Ratio [4]: 0.66
O=C1C2=Cc3ccccc3CCN2c2ccccc21 | 3 | – | – | 0.24 | 0.4 | Ratio [12]: 0.64; Activity [6]: 3.4%; Activity [7]: 9.4%; Activity [8]: 73.1%; inhibition (INH) [9]: 73%; inhibition [10]: 56%; Activity [13]: Toxic
COc1ccc(Cn2[nH]c(=O)c3cc([N+](=O)[O-])ccc32)cc1 | 10 | 0.8 | – | 0.87 | 0.87 | –
CCCn1c2ccc([N+](=O)[O-])cc2c(=O)n1Cc1ccccc1 | 30 | 0.86 | 0.16 | 0.89 | – | –
O=c1c2cc([N+](=O)[O-])ccc2[nH]n1Cc1ccccc1 | > 100 | 0.81 | 0.65 | – | – | Ratio [4]: 0.39
CCOCc1ccccc1CCN1CC(=O)Nc2cc([N+](=O)[O-])ccc21 | 10 | 0.48 | – | 0.62 | 0.59 | –
O=C(Cc1cc([N+](=O)[O-])ccc1F)NN1Cc2ccccc2C1 | > 100 | 0.89 | 0.87 | – | – | Ratio [4]: 0.5
O=c1[nH]n(Cc2ccccc2)c2ccc([N+](=O)[O-])cc12 | 10 | 0.46 | – | 0.67 | 0.88 | –
O=c1c2cc([N+](=O)[O-])ccc2n(Cc2ccccc2)n1Cc1ccccc1 | 10 | 0.35 | – | 0.65 | 0.58 | Activity [14]: 57.87%; Activity [15]: 64%; Activity [16]: 9.77%; inhibition (INH) [9]: 80%; inhibition [10]: 36%
CCCCCn1c2ccc([N+](=O)[O-])cc2c(=O)n1Cc1ccccc1 | 10 | 0.27 | – | 0.67 | 0.68 | Activity [14]: 80.99%; Activity [15]: 71.75%; Activity [16]: 54.14%; inhibition (INH) [9]: 92%; inhibition [10]: 46%
CN(C)CCCOc1nn(Cc2ccccc2F)c2ccc([N+](=O)[O-])cc12 | 30 | 0.89 | 0.97 | 0.74 | – | –
Cn1c2ccc([N+](=O)[O-])cc2c(=O)n1Cc1ccccc1 | 30 | 0.63 | 0.27 | 0.67 | – | Activity [6]: 11.5%; Activity [7]: 21%; Activity [8]: 57.5%; inhibition (INH) [9]: 104%; inhibition [10]: 67%
O=c1[nH]n(Cc2ccccc2F)c2ccc([N+](=O)[O-])cc12 | 10 | 0.3 | – | 0.84 | 0.91 | –

SMILES | MTD [1] [µM] | Ratio [2] | Ratio [3] | Ratio [5] | Ratio [11] | other results
O=[N+]([O-])c1ccc2c(c1)CC([O-])=N[N+]21CCCCC1 | > 100 | 0.86 | 0.89 | – | – | Ratio [4]: 0.81
O=c1[nH]n(Cc2ccccc2Cl)c2ccc([N+](=O)[O-])cc12 | 30 | 0.22 | 0.26 | 0.78 | – | –
O=c1c2cccnc2n2n1Cc1ccccc1C2 | 30 | 0.8 | 0.52 | 0.89 | – | –
COc1nn(Cc2ccccc2F)c2ccc([N+](=O)[O-])cc12 | 30 | 0.92 | 0.87 | 0.86 | – | –
COc1ccc2c(c1)c(CC(=O)O)c(C)n2C(=O)c1ccc(Cl)cc1 [INDOMETHACIN] | > 100 | 0.48 | 0.38 | 0.5 | 0.54 | Ratio [12]: 0.57; Ratio [4]: 0.28; inhibition (INH) [9]: 97%; inhibition [10]: 61%
O=c1[nH]n(Cc2ccccc2OCc2ccccc2)c2ccc([N+](=O)[O-])cc12 | 10 | 0.84 | – | 0.76 | 0.94 | –
O=c1c2cc([N+](=O)[O-])ccc2n2n1Cc1ccccc1C2 | 10 | 0.29 | – | 0.54 | 0.56 | –
O=[N+]([O-])c1ccc2c(c1)c(OCc1ccccc1)nn2Cc1ccccc1 | 10 | 0.73 | – | 0.75 | 0.94 | –
O=C(NCc1cc([N+](=O)[O-])ccc1N1CCc2ccccc2C1)NCc1cc([N+](=O)[O-])ccc1N1CCc2ccccc2C1 | 10 | 0.81 | – | 0.82 | 0.85 | –
O=[N+]([O-])c1ccc2[nH]nc(OCc3ccccc3Cl)c2c1 | 10 | 0.41 | – | 0.65 | 0.62 | Activity [6]: 4.4%; Activity [7]: 9.4%; Activity [8]: 96.4%; inhibition (INH) [9]: 91%; inhibition [10]: 63%
O=c1[nH]n(Cc2ccccc2F)c2ccccc12 | 30 | 0.25 | 0.17 | 0.46 | – | inhibition (INH) [9]: 32%; inhibition [10]: -3%
COc1nn(Cc2ccccc2-c2ccccc2Cn2nc(OC)c3cc([N+](=O)[O-])ccc32)c2ccc([N+](=O)[O-])cc12 | 10 | 0.69 | – | 0.87 | 0.84 | –
O=c1[nH]n(Cc2cccc(Cn3[nH]c(=O)c4cc([N+](=O)[O-])ccc43)c2)c2ccc([N+](=O)[O-])cc12 | 10 | 0.64 | – | 0.8 | 0.87 | –
O=c1[nH]n(Cc2ccccn2)c2ccc([N+](=O)[O-])cc12 | > 100 | 0.83 | 0.74 | – | – | Ratio [4]: 0.59
O=C1Nc2cc([N+](=O)[O-])ccc2N2Cc3ccccc3CC12 (stereo not given) | 10 | 0.77 | – | 0.71 | 0.75 | –
O=c1[nH]n(Cc2ccccc2-c2ccccc2Cn2[nH]c(=O)c3cc([N+](=O)[O-])ccc32)c2ccc([N+](=O)[O-])cc12 | 10 | 0.85 | – | 0.92 | 0.72 | –
